Source: ChEMBL document CHEMBL1145100, “Structure-activity relationship of imidazo[1,2-a]pyridines as ligands for detecting beta-amyloid plaques in the brain” (J Med Chem, 2003)

Key:
Assay type in all cases: ADME, organism-based
Mus musculus [1] = experiment: Biodistribution of radioactivity in normal mice (ICR) spleen after 2 hours of intravenous injection of [125I]-16(IMPY); details: in vivo
In short: (§1)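 Male ICR mice, 2-3 months old, 20-30 g, under ether anesthesia, given 0.15 mL of 0.1% bovine serum albumin solution containing the [125I] tracer into the tail vein. Killed by cardiac excision at set times after injection. Organs removed and weighed, then gamma-counted. % dose per organ computed against diluted aliquots of the injected material.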

Mus musculus [2] = experiment: Biodistribution of radioactivity in normal mice (ICR) spleen after 2 minutes of intravenous injection of [125I]-16(IMPY); details: in vivo; in short: as §1
Mus musculus [3] = experiment: Biodistribution of radioactivity in normal mice (ICR) spleen after 24 hours of intravenous injection of [125I]-16(IMPY); details: in vivo; in short: as §1
Mus musculus [4] = experiment: Biodistribution of radioactivity in normal mice (ICR) spleen after 30 minutes of intravenous injection of [125I]-16(IMPY); details: in vivo, 0.5 h; in short: as §1
Mus musculus [5] = experiment: Biodistribution of radioactivity in normal mice (ICR) spleen after 6 hours of intravenous injection of [125I]-16(IMPY); details: in vivo; in short: as §1
Mus musculus [6] = experiment: Biodistribution of radioactivity in normal mice blood after 1 hour of intravenous injection of [125I]-16(IMPY); details: in vivo; in short: as §1
Mus musculus [7] = experiment: Biodistribution of radioactivity in normal mice blood after 2 hours of intravenous injection of [125I]-16(IMPY); details: in vivo; in short: as §1
Mus musculus [8] = experiment: Biodistribution of radioactivity in normal mice blood after 2 minutes of intravenous injection of [125I]-16(IMPY); details: in vivo
In short: (§2)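 Male ICR mice (2-3 months old, 20-30 g) under ether anesthesia; 0.15 mL of 0.1% bovine serum albumin solution containing the iodine-125 tracer injected into the tail vein. Mice killed by cardiac excision at set times. Organs removed, weighed and gamma-counted. Percent dose per organ derived against diluted aliquots of the injectate.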

Mus musculus [9] = experiment: Biodistribution of radioactivity in normal mice blood after 24 hours of intravenous injection of [125I]-16(IMPY); details: in vivo; in short: as §2
Mus musculus [10] = experiment: Biodistribution of radioactivity in normal mice blood after 30 minutes of intravenous injection of [125I]-16(IMPY); details: in vivo, 0.5 h; in short: as §2
Mus musculus [11] = experiment: Biodistribution of radioactivity in normal mice blood after 6 hours of intravenous injection of [125I]-16(IMPY); details: in vivo; in short: as §2
Mus musculus [12] = experiment: Biodistribution of radioactivity in normal mice (ICR) brain after 1 hour of intravenous injection of [125I]-16(IMPY); details: in vivo; in short: as §1
Mus musculus [13] = experiment: Biodistribution of radioactivity in normal mice (ICR) brain after 2 hours of intravenous injection of [125I]-16(IMPY); details: in vivo; in short: as §1
Mus musculus [14] = experiment: Biodistribution of radioactivity in normal mice (ICR) brain after 2 minutes of intravenous injection of [125I]-16(IMPY); details: in vivo; in short: as §1
Mus musculus [15] = experiment: Biodistribution of radioactivity in normal mice (ICR) brain after 24 hours of intravenous injection of [125I]-16(IMPY); details: in vivo; in short: as §1
Mus musculus [16] = experiment: Biodistribution of radioactivity in normal mice (ICR) brain after 30 minutes of intravenous injection of [125I]-16(IMPY); details: in vivo, 0.5 h; in short: as §1
Mus musculus [17] = experiment: Biodistribution of radioactivity in normal mice (ICR) brain after 6 hours of intravenous injection of [125I]-16(IMPY); details: in vivo; in short: as §1
Mus musculus [18] = experiment: Biodistribution of radioactivity in normal mice (ICR) heart after 2 hours of intravenous injection of [125I]-16(IMPY); details: in vivo; in short: as §1
Mus musculus [19] = experiment: Biodistribution of radioactivity in normal mice (ICR) heart after 2 minutes of intravenous injection of [125I]-16(IMPY); details: in vivo; in short: as §1
Mus musculus [20] = experiment: Biodistribution of radioactivity in normal mice (ICR) heart after 24 hours of intravenous injection of [125I]-16(IMPY); details: in vivo; in short: as §1
Mus musculus [21] = experiment: Biodistribution of radioactivity in normal mice (ICR) heart after 30 minutes of intravenous injection of [125I]-16(IMPY); details: in vivo, 0.5 h; in short: as §1
Mus musculus [22] = experiment: Biodistribution of radioactivity in normal mice (ICR) heart after 6 hours of intravenous injection of [125I]-16(IMPY); details: in vivo; in short: as §1
Mus musculus [23] = experiment: Biodistribution of radioactivity in normal mice (ICR) kidney after 1 hour of intravenous injection of [125I]-16(IMPY); details: in vivo; in short: as §1
Mus musculus [24] = experiment: Biodistribution of radioactivity in normal mice (ICR) kidney after 2 hours of intravenous injection of [125I]-16(IMPY); details: in vivo; in short: as §1
Mus musculus [25] = experiment: Biodistribution of radioactivity in normal mice (ICR) kidney after 2 minutes of intravenous injection of [125I]-16(IMPY); details: in vivo; in short: as §1
Mus musculus [26] = experiment: Biodistribution of radioactivity in normal mice (ICR) kidney after 24 hours of intravenous injection of [125I]-16(IMPY); details: in vivo; in short: as §1
Mus musculus [27] = experiment: Biodistribution of radioactivity in normal mice (ICR) heart after 1 hour of intravenous injection of [125I]-16(IMPY); details: in vivo; in short: as §1

- Dose/organ (Mus musculus [1]): 0.05%
- Dose/organ (Mus musculus [2]): 0.4%
- Dose/organ (Mus musculus [3]): 0.01%
- Dose/organ (Mus musculus [4]): 0.09%
- Dose/organ (Mus musculus [5]): 0.04%
- Dose/organ (Mus musculus [6]): 2.5%
- Dose/organ (Mus musculus [7]): 1.82%
- Dose/organ (Mus musculus [8]): 6.41%
- Dose/organ (Mus musculus [9]): 0.18%
- Dose/organ (Mus musculus [10]): 2.44%
- Dose/organ (Mus musculus [11]): 1.4%
- Dose/organ (Mus musculus [12]): 0.21%
- Dose/organ (Mus musculus [13]): 0.14%
- Dose/organ (Mus musculus [14]): 2.88%
- Dose/organ (Mus musculus [15]): 0.02%
- Dose/organ (Mus musculus [16]): 0.26%
- Dose/organ (Mus musculus [17]): 0.06%
- Dose/organ (Mus musculus [18]): 0.08%
- Dose/organ (Mus musculus [19]): 0.79%
- Dose/organ (Mus musculus [20]): 0.01%
- Dose/organ (Mus musculus [21]): 0.16%
- Dose/organ (Mus musculus [22]): 0.04%
- Dose/organ (Mus musculus [23]): 1.17%
- Dose/organ (Mus musculus [24]): 0.53%
- Dose/organ (Mus musculus [25]): 4.75%
- Dose/organ (Mus musculus [26]): 0.05%
- Dose/organ (Mus musculus [27]): 0.12%
Compound: CN(C)c1ccc(-c2cn3cc(I)ccc3n2)cc1
